Reference: ChEMBL document CHEMBL2380272, “Biological evaluation of bisbenzaldehydes against four Mycobacterium species” (Eur J Med Chem, 2013)
≈ marks a conversion by molar mass, not a printed value.

tested on: Mycobacterium tuberculosis variant bovis; assay: Antimycobacterial activity against Mycobacterium bovis AN5 assessed as growth inhibition after 6 days by luciferase reporter gene assay; assay type: functional; conditions: AN5, 144 h
How it was run: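 Mycobacteria carrying the pSMT1 luciferase reporter plasmid. Compounds came from 10 mM DMSO stocks and were serially diluted in 7H9 + 10% FCS. Thawed bacteria were filtered, recovered 1 h at 37 °C, then added at 50 000 RLU/mL. After 6 days of culture, light was read for 10 s after adding 1% n-decanal. Triplicates were run, and MIC50 was the concentration giving 50% growth inhibition.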

| Structure (SMILES) | MIC50 |
| --- | --- |
| O=Cc1ccc(OCCOc2ccc(C=O)cc2)cc1 | 2.41 µM (≈ 0.651 µg/mL) |
| O=Cc1ccc(OCCCCCCOc2ccc(C=O)cc2)cc1 | 0.94 µM (≈ 0.307 µg/mL) |
| O=Cc1ccc(OCCCOc2ccc(C=O)cc2)cc1 | 2.65 µM (≈ 0.753 µg/mL) |
| O=Cc1ccc(OCCCCOc2ccc(C=O)cc2)cc1 | 2.51 µM (≈ 0.749 µg/mL) |
| O=Cc1ccc(OCCCCCCCCCCCOc2ccc(C=O)cc2)cc1 | 0.71 µM (≈ 0.282 µg/mL) |
| O=Cc1ccc(OCCCCCOc2ccc(C=O)cc2)cc1 | 1.69 µM (≈ 0.528 µg/mL) |
| O=Cc1ccc(OCCCCCCCCCCOc2ccc(C=O)cc2)cc1 | 0.81 µM (≈ 0.31 µg/mL) |
| O=Cc1ccc(OCOc2ccc(C=O)cc2)cc1 | 2.93 µM (≈ 0.751 µg/mL) |
| NNC(=O)c1ccncc1 [ISONIAZID] | < 0.1 µM |
| O=Cc1ccc(OCCCCCCCCCCCCOc2ccc(C=O)cc2)cc1 | 0.64 µM (≈ 0.263 µg/mL) |
| O=Cc1ccc(OCCCCCCCCOc2ccc(C=O)cc2)cc1 | 0.95 µM (≈ 0.337 µg/mL) |
| O=Cc1ccc(OCCCCCCCCCOc2ccc(C=O)cc2)cc1 | 1.01 µM (≈ 0.372 µg/mL) |
| O=Cc1ccc(OCCCCCCCOc2ccc(C=O)cc2)cc1 | 0.97 µM (≈ 0.33 µg/mL) |
